This note sets out measurements from ChEMBL document CHEMBL4033642, “Design and synthesis of neolamellarin a derivatives targeting heat shock protein 90” (Eur J Med Chem, 2017).

Molecules are shown by their SMILES.

In test [1] the test system is NCI-H1299. The experiment in a line: Antiproliferative activity against human H1299 cells after 48 hrs by resazurin dye-based fluorescence assay. To be noted: NCI-H1299, 48 h. It counts as functional, cell-based. In short, it runs like this:
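H1299 non-small-cell lung cells, kept subconfluent, passages 3–30, seeded 2000 cells/well; after 24 h exposed to serial concentrations in serum complete medium, 0.1% DMSO final, for 48 h. Resazurin then added, 16 h at 37 °C; fluorescence read at 544 nm excitation/595 nm emission, proportional to viable cells. IC50 from three repeats.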
(The colour change of resazurin is a common sign of viable cells or microbes.)

Test [2] has as its system NCI-H1299. The experiment in a line: Induction of apoptosis in human H1299 cells assessed as increase in cleaved PARP levels after 72 hrs by Western blot analysis. Type of test: functional, cell-based. In short, it runs like this: (§1)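 H1299 cells seeded in 15 cm dishes at 8 × 10⁴ cells/mL, 24 h, then treated at 7.5 and 15 µM for 72 h at 37 °C; DMSO-only controls. Lysed on ice 30 min, cleared at 10000 × g, protein by BCA. 25–100 µg run on 10% or 12% SDS-PAGE, blotted to nitrocellulose. Probed with antibodies to CDK2, EGFR, p-EGFR (Tyr1068), AKT, p-AKT, cleaved PARP; β-actin loading control; chemiluminescence; three repeats.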

Test [3] concerns the target T1, Heat shock protein HSP 90-alpha (Homo sapiens, UniProt P07900). The experiment in a line: Inhibition of HSP90alpha in human H1299 cells assessed as decrease in phosphorylation of EGFR after 72 hrs by Western blot analysis. Type of test: cell-based. A digest of the protocol: as §1
For test [4], the system named is NCI-H1299. The experiment in a line: Induction of apoptosis in human H1299 cells assessed as inhibition of expression of CDK2 after 72 hrs by Western blot analysis. Type of test: functional, cell-based. In short, it runs like this: as §1
In general terms: Immunoblotting shows a protein as a band on a membrane.

Test [5] deals with NCI-H1299. The experiment in a line: Antiproliferative activity against human H1299 cells assessed as inhibition of cell viability after […] by resazurin dye-based fluorescence assay. Type of test: functional. In short, it runs like this:
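H1299 cells, 2000/well, seeded 24 h, then exposed to serial compound concentrations in serum-containing complete medium for 48 h (DMSO vehicle, 0.1% final). Resazurin (2 mg/mL stock) added, 16 h at 37 °C. Fluorescence read at 544 nm ex / 595 nm em; RFU taken as proportional to living cells.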

Test [6] addresses T1, Heat shock protein HSP 90-alpha. The experiment in a line: Inhibition of HSP90alpha in human H1299 cells assessed as decrease in phosphorylation of AKT after 72 hrs by Western blot analysis. Type of test: cell-based. A digest of the protocol:
as §1

Test [7] shares this target. The experiment in a line: Inhibition of HSP90alpha in human H1299 cells assessed as decrease in EGFR levels after 72 hrs by Western blot analysis. It counts as cell-based. In short, it runs like this: as §1
Test [8] has the same target. The experiment in a line: Inhibition of FITC-GA binding to N-terminal domain of HSP90alpha (unknown origin) after 5 hrs by fluorescence polarization assay. (In fluorescence polarisation assays a small probe gives low polarisation when free and higher when bound to something large.)
Test [9] has the same target. The experiment in a line: Inhibition of HSP90alpha in human H1299 cells assessed as decrease in AKT levels after 72 hrs by Western blot analysis. Type of test: cell-based. In short, it runs like this: as §1

One may read the IC50 as the point on the concentration scale where inhibition reaches its midpoint. Read a low IC50 as greater potency. Turning to `Oc1ccc(-c2cn(Cc3ccccc3)cc2-c2ccc(O)cc2)cc1`, in test [1], half-maximal inhibition (IC50) was put at 26.9 µM. This counts as double-digit micromolar.

Turning to `COc1cc(Cn2cc(-c3ccc(O)c(O)c3)c(-c3ccc(O)c(O)c3)c2)cc(OC)c1OC`, in test [2], the Activity entry is “Dose-dependent effect”. The inhibition result in [3], in test [4], in test [5], in [6], in [7] and in test [9] was “Dose-dependent effect” throughout. Also, the IC50 in test [8] is 0.852 µM; in test [1] it was 13.2 µM.

`COc1ccccc1Cn1cc(-c2ccc(O)cc2)c(-c2ccc(O)cc2)c1` registered a half-inhibitory concentration (IC50) in test [1] of 23.1 µM.

Regarding `COc1cccc(Cn2cc(-c3ccc(O)cc3)c(-c3ccc(O)cc3)c2)c1`, the IC50 in [1] was 25.3 µM.

With `COc1ccc(-c2cn(Cc3ccc(O)c(O)c3)cc2-c2ccc(OC)c(OC)c2)cc1OC`, it took 23.4 µM to reach half-maximal inhibition in test [1] (IC50).

`COc1ccc(Cn2cc(-c3ccc(O)cc3)c(-c3ccc(O)cc3)c2)cc1` yielded a half-inhibitory concentration (IC50) in test [1] of 37.3 µM.

In test [1], `COc1ccc(-c2cn(Cc3ccc(O)cc3)cc2-c2ccc(OC)cc2)cc1` had an IC50 of 20.5 µM.

On to `C=CCNC1=C2C[C@@H](C)C[C@H](OC)[C@H](O)[C@@H](C)/C=C(\C)[C@H](OC(N)=O)[C@@H](OC)/C=C\C=C(/C)C(=O)NC(=CC1=O)C2=O` [TANESPIMYCIN], for which the IC50 in test [1] amounted to 0.2 µM.

In the case of `COc1ccc(Cn2cc(-c3ccc(O)cc3)c(-c3ccc(O)cc3)c2)cc1OC`, the inhibition entry in [5] is “Dose-dependent effect”. The same compound displayed an IC50 in test [1] of 29.2 µM.

For the compound `COc1ccc(-c2cn(Cc3ccc(O)c(O)c3)cc2-c2ccc(OC)cc2)cc1`, the inhibition result in test [5] was “Dose-dependent effect”. Further, the IC50 in test [1] was 19.1 µM.

In test [1], `COc1ccc(-c2cn(Cc3ccc(O)cc3)cc2-c2ccc(OC)c(OC)c2)cc1OC` gave an IC50 of 30.6 µM.

Take `COc1cc(-c2cn(Cc3ccc(O)c(O)c3)cc2-c2cc(OC)c(OC)c(OC)c2)cc(OC)c1OC`: the IC50 in [1] turned out to be 29.2 µM. This IC50 and that of the compound before are within 1.5-fold of each other.

In [1], `COc1ccc(-c2cn(Cc3ccccc3O)cc2-c2ccc(OC)cc2)cc1` showed an IC50 of 20.8 µM.

The compound `COc1cc(-c2cn(Cc3ccc(O)cc3)cc2-c2cc(OC)c(OC)c(OC)c2)cc(OC)c1OC` came in with a half-maximal inhibitory concentration (IC50) in test [1] of more than 100 µM.

The compound `COc1ccc(Cn2cc(-c3ccc(O)cc3)c(-c3ccc(O)cc3)c2)c(OC)c1` came in with a half-inhibitory concentration (IC50) in [1] of 31.6 µM. This counts as double-digit micromolar.

Consider `COc1ccc(Cn2cc(-c3ccc(O)c(O)c3)c(-c3ccc(O)c(O)c3)c2)cc1`, for which the Activity entry in test [2] is “Dose-dependent effect”. The inhibition result in [3], in test [4], in test [5], in test [6], in [7] and in [9] was “Dose-dependent effect” each time. Also, the IC50 in [8] stood at 0.752 µM; in [1], 8.3 µM.

For `COc1ccccc1Cn1cc(-c2ccc(O)c(O)c2)c(-c2ccc(O)c(O)c2)c1`, the IC50 in test [1] turned out to be 8.6 µM.

`COc1ccc(Cn2cc(-c3ccc(O)cc3)c(-c3ccc(O)cc3)c2)c(OC)c1OC` displayed an IC50 in [1] of 25.1 µM.

For the compound `COc1ccc(Cn2cc(-c3ccc(O)c(O)c3)c(-c3ccc(O)c(O)c3)c2)cc1OC`, the Activity result in test [2] is “Dose-dependent effect”. The inhibition entry in test [3], in [4], in test [5], in [6], in test [7] and in [9] was “Dose-dependent effect” throughout. Further, the IC50 in test [8] was 0.374 µM; in test [1], 10.5 µM.
